Data published in ChEMBL document CHEMBL1155568, “Biological characterization of fusapyrone and deoxyfusapyrone, two bioactive secondary metabolites of Fusarium semitectum” (J Nat Prod, 2000).
Calls of active or inactive are those of the source. The rule behind the calls is not given here.

Legend:
Nakaseomyces glabratus = experiment: Antifungal activity against Candida glabrata at 50 ug/disk by paper disk method; assay type: functional, organism-based
Aspergillus niger [1] = experiment: Antifungal activity against Aspergillus niger 2 after 24 hrs by broth micromethod assay; assay type: functional
Method in brief: (§1)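 Broth microdilution in YNB with 0.5% glucose, phosphate buffer pH 7, using ten 2-fold dilutions (50-0.097 µg/mL). Inoculum from 24-48 h Sabouraud agar cultures, final 5 × 10^2 cells for C. albicans and C. kefyr, 5 × 10^3 cells/conidia for C. glabrata, Cryptococcus neoformans and Aspergillus. Incubated at 35 °C up to 72 h, read every 24 h. MIC is the complete absence of growth versus medium controls.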

Aspergillus flavus [2] = experiment: Antifungal activity against Aspergillus flavus 3 after 48 hrs by broth micromethod assay; assay type: functional; method in brief: as §1
Saccharomyces cerevisiae = experiment: Antifungal activity against Saccharomyces cerevisiae ITEM 1633 at 15 ug/disk by paper disk method; assay type: functional; conditions: read-out: IZ
Method in brief: (§2)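 Agar overlay disk diffusion on plant-derived filamentous fungi and yeasts: 0.7% water-agar seeded with 10^4 conidia/mL or a yeast cell suspension, poured over PDA. 6-mm cellulose disks were loaded from methanolic solutions and air-dried, with nystatin as comparator. Plates ran 24-72 h at 25 °C; inhibition halo was measured over three disks. Agar beneath disks was subcultured on PDA to separate fungicidal from fungistatic, scored in four classes; run twice, averaged.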

Kluyveromyces marxianus [3] = experiment: Antifungal activity against Kluyveromyces fragilis ITEM 1657 at 15 ug/disk by paper disk method; assay type: functional; conditions: read-out: IZ; method in brief: as §2
Cladosporium cucumerinum = experiment: Antifungal activity against Cladosporium cucumerinum ITEM 2095 at 15 ug/disk by paper disk method; assay type: functional; conditions: read-out: IZ
Method in brief: (§3)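 Agar diffusion: a 0.7% water-agar overlay carrying 10^4 conidia/mL (or yeast cells) is poured on PDA. 6-mm cellulose disks loaded with methanolic compound at 5 or 15 µg/disk are air-dried and applied, with nystatin as comparator. Plates incubated 24-72 h at 25 °C; inhibition halo diameter read from three disks. Agar under each disk is subcultured on PDA to score fungicidal/fungistatic effect. Experiment run twice and averaged.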

Kluyveromyces marxianus [4] = experiment: Antifungal activity against Candida kefyr Y0601 after 24 hrs by broth micromethod assay; assay type: functional; method in brief: as §1
Cryptococcus neoformans [5] = experiment: Antifungal activity against Cryptococcus neoformans 13 after 48 hrs by broth micromethod assay; assay type: functional; method in brief: as §1
Alternaria alternata [6] = experiment: Antifungal activity against Alternaria alternata ITEM 750 at 15 ug/disk by paper disk method; assay type: functional; conditions: read-out: IZ; method in brief: as §3
Alternaria alternata [7] = experiment: Antifungal activity against Alternaria alternata ITEM 511 at 15 ug/disk by paper disk method; assay type: functional; conditions: read-out: IZ; method in brief: as §3
Alternaria alternata [8] = experiment: Antifungal activity against Alternaria alternata ITEM 468 at 15 ug/disk by paper disk method; assay type: functional; conditions: read-out: IZ; method in brief: as §3
Fusarium incarnatum = experiment: Antifungal activity against Fusarium semitectum ITEM 393 at 15 ug/disk by paper disk method; assay type: functional; conditions: read-out: IZ; method in brief: as §3
Alternaria citri = experiment: Antifungal activity against Alternaria citri ITEM 466 at 15 ug/disk by paper disk method; assay type: functional; conditions: read-out: IZ
Method in brief: (§4)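 Agar overlay diffusion: 0.7% water-agar with 10^4 conidia/mL of test fungus poured over PDA; 6-mm cellulose disks impregnated with methanolic compound solution, air-dried. Incubated 25 °C for 24-72 h by fungus; growth-inhibition halo diameter from three replicate disks. Agar under disks then subcultured on PDA to score fungicidal/fungistatic classes. Repeated twice, averaged.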

Fusarium oxysporum [9] = experiment: Antifungal activity against Fusarium oxysporum ITEM 1462 at 15 ug/disk by paper disk method; assay type: functional; conditions: read-out: IZ; method in brief: as §3
Fusarium acuminatum = experiment: Antifungal activity against Fusarium acuminatum ITEM 795 at 15 ug/disk by paper disk method; assay type: functional; conditions: read-out: IZ; method in brief: as §3
Aspergillus flavus [10] = experiment: Antifungal activity against Aspergillus flavus 3 after 24 hrs by broth micromethod assay; assay type: functional; method in brief: as §1
Candida albicans [11] = experiment: Antifungal activity against Candida albicans 2 after 24 hrs by broth micromethod assay; assay type: functional; method in brief: as §1
Solanum lycopersicum [12] = experiment: Phytotoxicity in tomato stem assessed as chlorosis in the leaf at 10^-3 M by tomato cutting assay; assay type: organism-based; conditions: in vivo, 1000 µM
Method in brief: (§5)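 Young greenhouse tomato plants were cut, and the stems were immersed in toxin solutions (MeOH stock diluted with water; 10^-3 to 10^-6 M). They were held 24 h at 22 °C under a 12-h photoperiod, then moved to distilled water for 48 h more, and symptoms were scored visually.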

Cicer arietinum [13] = experiment: Phytotoxicity against chickpea cells at 10^-5 M; assay type: organism-based; conditions: 10 µM
Method in brief: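 Cells came from 2-week-old chickpea leaves by enzyme digestion, washed in holding buffer at pH 5.55, and mixed 1:1 with compound (final 10^-5 to 10^-3 M in 1% MeOH). They were held 3 h at 25 °C in the dark, then stained with fluorescein diacetate. Viability was scored on 30 cells by fluorescence microscopy. Fusaric acid served as positive control; repeated twice.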

Fusarium graminearum = experiment: Antifungal activity against Fusarium graminearum ITEM 2 at 15 ug/disk by paper disk method; assay type: functional; conditions: read-out: IZ; method in brief: as §4
Cryptococcus neoformans [14] = experiment: Antifungal activity against Cryptococcus neoformans 13 after 24 hrs by broth micromethod assay; assay type: functional; method in brief: as §1
Solanum lycopersicum [15] = experiment: Stimulation of root elongation in tomato at 10^-5 M; assay type: functional, organism-based
Method in brief: (§6)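 Tomato seeds were surface-sterilized in 4% NaClO for 10 min and pregerminated 3 days in the dark. They were then placed 10 per dish on filter paper wetted with 2 mL of compound in 1% MeOH (10^-4 or 10^-5 M) and held 4 days at 25 °C under a 12-h photoperiod. Shoot and rootlet lengths were measured against control; done in triplicate, repeated once.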

Cryptococcus neoformans [16] = experiment: Antifungal activity against Cryptococcus neoformans 14 after 72 hrs by broth micromethod assay; assay type: functional; method in brief: as §1
[17] = test system: Meyerozyma guilliermondii; experiment: Antifungal activity against Pichia guilliermondii ITEM 1644 at 15 ug/disk by paper disk method; assay type: functional; conditions: read-out: IZ; method in brief: as §2
Candida maltosa = experiment: Antifungal activity against Candida maltosa ITEM 1639 at 15 ug/disk by paper disk method; assay type: functional; conditions: read-out: IZ; method in brief: as §3
Wickerhamomyces anomalus = experiment: Antifungal activity against Pichia anomala ITEM 1661 at 15 ug/disk by paper disk method; assay type: functional; conditions: Hansenula anomala; read-out: IZ; method in brief: as §2
Aspergillus niger [18] = experiment: Antifungal activity against Aspergillus niger 2 after 48 hrs by broth micromethod assay; assay type: functional; method in brief: as §1
Fusarium oxysporum [19] = experiment: Antifungal activity against Fusarium oxysporum ITEM 149 at 15 ug/disk by paper disk method; assay type: functional; conditions: read-out: IZ; method in brief: as §3
Ascochyta rabiei = experiment: Antifungal activity against Ascochyta rabiei ITEM 466 at 5 ug/disk by paper disk method; assay type: functional, organism-based; method in brief: as §3
Aspergillus niger [20] = experiment: Antifungal activity against Aspergillus niger 2 after 72 hrs by broth micromethod assay; assay type: functional; method in brief: as §1
Rhodotorula mucilaginosa = experiment: Antifungal activity against Rhodotorula pilimanae at 15 ug/disk by […]; assay type: functional; conditions: read-out: IZ
Solanum lycopersicum [21] = experiment: Stimulation of root elongation in tomato at 10^-4 M; assay type: functional, organism-based; method in brief: as §6
Priestia megaterium = experiment: Antimicrobial activity against Bacillus megaterium at 30 ug/disk by agar diffusion method; assay type: functional, organism-based
Candida albicans [22] = experiment: Antifungal activity against Candida albicans at 50 ug/disk by paper disk method; assay type: functional, organism-based
Aspergillus fumigatus = experiment: Antifungal activity against Aspergillus fumigatus 1 after 48 hrs by broth micromethod assay; assay type: functional; method in brief: as §1
Cicer arietinum [23] = experiment: Phytotoxicity in chickpea leaf assessed as necrosis in the leaf at 10^-3 M by leaf puncture assay; assay type: organism-based; conditions: in vivo, 1000 µM
Method in brief: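 Tomato and chickpea leaves were punctured and treated with toxin dissolved in MeOH and diluted with water (final 4% MeOH), tested from 10^-2 to 10^-7 M. Chlorosis and necrosis were recorded visually as spot symptoms.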

Candida albicans [24] = experiment: Antifungal activity against Candida albicans 1 after 24 hrs by broth micromethod assay; assay type: functional; method in brief: as §1
Solanum lycopersicum [25] = experiment: Phytotoxicity in tomato leaf assessed as chlorosis in the leaf at 10^-4 M by tomato cutting assay; assay type: organism-based; conditions: in vivo, 100 µM; method in brief: as §5

Structure (SMILES)	Activity (Nakaseomyces glabratus)	Activity (Aspergillus niger [1])	Activity (Aspergillus flavus [2])	zone of inhibition at 15 µg/disc (Saccharomyces cerevisiae)	zone of inhibition at 15 µg/disc (Kluyveromyces marxianus [3])	zone of inhibition at 15 µg/disc (Cladosporium cucumerinum)	Activity (Kluyveromyces marxianus [4])	Activity (Cryptococcus neoformans [5])	zone of inhibition at 15 µg/disc (Alternaria alternata [6])	zone of inhibition at 15 µg/disc (Alternaria alternata [7])	zone of inhibition at 15 µg/disc (Alternaria alternata [8])	zone of inhibition at 15 µg/disc (Fusarium incarnatum)	zone of inhibition at 15 µg/disc (Alternaria citri)	zone of inhibition at 15 µg/disc (Fusarium oxysporum [9])	zone of inhibition at 15 µg/disc (Fusarium acuminatum)	Activity (Aspergillus flavus [10])	Activity (Candida albicans [11])	Activity (Solanum lycopersicum [12])	Activity (Cicer arietinum [13])	zone of inhibition at 15 µg/disc (Fusarium graminearum)	also measured
CCCCCCC(C)C/C(C)=C\C(/C=C(C)/C=C/C(O)C(C)(C)c1cc(O)c([C@@H]2O[C@@H](CO)C[C@@H](O)[C@@H]2O)c(=O)o1)CO (stereo partly specified) [FUSAPYRONE]	inactive	1.56 µg/mL	1.56 µg/mL	0 mm	0 mm	33.3 mm	0.78 µg/mL	6.25 µg/mL	18.7 mm	18 mm	18.8 mm	28.7 mm	18 mm	28.3 mm	17.8 mm	1.56 µg/mL	>50 µg/mL	Not Active	Active	26.5 mm	Activity (Cryptococcus neoformans [14]): 6.25 µg/mL; Activity (Solanum lycopersicum [15]): Active; Activity (Cryptococcus neoformans [16]): 3.12 µg/mL; zone of inhibition at 15 µg/disc [17]: 0 mm; zone of inhibition at 15 µg/disc (Candida maltosa): 0 mm; zone of inhibition at 15 µg/disc (Wickerhamomyces anomalus): 0 mm; Activity (Aspergillus niger [18]): 1.56 µg/mL; zone of inhibition at 15 µg/disc (Fusarium oxysporum [19]): 27.7 mm; Activity (Ascochyta rabiei): Active; Activity (Aspergillus niger [20]): 1.56 µg/mL; zone of inhibition at 15 µg/disc (Rhodotorula mucilaginosa): 0 mm; Activity (Solanum lycopersicum [21]): Active; Activity (Priestia megaterium): inactive; Activity (Candida albicans [22]): inactive; Activity (Aspergillus fumigatus): 1.56 µg/mL; Activity (Cicer arietinum [23]): Active; Activity (Candida albicans [24]): >50 µg/mL; Activity (Solanum lycopersicum [25]): Active
CCCCCCC(C)C/C(C)=C\C(C)/C=C(C)/C=C/C(O)C(C)(C)c1cc(O)c([C@@H]2O[C@@H](CO)C[C@@H](O)[C@@H]2O)c(=O)o1 (stereo partly specified) [DEXOYFUSAPYRONE]	inactive	1.56 µg/mL	1.56 µg/mL	0 mm	0 mm	13.5 mm	>50 µg/mL	6.25 µg/mL	10.5 mm	11 mm	10.8 mm	8 mm	9.2 mm	0 mm	0 mm	1.56 µg/mL	>50 µg/mL	Not Active	Active	10.8 mm	Activity (Cryptococcus neoformans [14]): 6.25 µg/mL; Activity (Solanum lycopersicum [15]): Active; Activity (Cryptococcus neoformans [16]): 3.12 µg/mL; zone of inhibition at 15 µg/disc [17]: 0 mm; zone of inhibition at 15 µg/disc (Candida maltosa): 0 mm; zone of inhibition at 15 µg/disc (Wickerhamomyces anomalus): 0 mm; Activity (Aspergillus niger [18]): 1.56 µg/mL; zone of inhibition at 15 µg/disc (Fusarium oxysporum [19]): 4 mm; Activity (Ascochyta rabiei): Active; Activity (Aspergillus niger [20]): 1.56 µg/mL; zone of inhibition at 15 µg/disc (Rhodotorula mucilaginosa): 0 mm; Activity (Solanum lycopersicum [21]): Active; Activity (Priestia megaterium): inactive; Activity (Candida albicans [22]): inactive; Activity (Aspergillus fumigatus): 3.12 µg/mL; Activity (Cicer arietinum [23]): Active; Activity (Candida albicans [24]): >50 µg/mL; Activity (Solanum lycopersicum [25]): Active
